Assay results collected from several papers.
Lines come from different studies, so protocols differ.
Organism: Klebsiella pneumoniae
Effect on: microbial growth

| SMILES | test | test system | setting | MIC |
| --- | --- | --- | --- | --- |
| CCCCCCC#Cc1cncc(-c2nnc(SCc3ccc([N+](=O)[O-])cc3)n2CCCN)c1 | broth dilution | DSM30104 |  | > 64 µg/mL |
| CN(C)[C@@H]1C(O)=C(C(N)=O)C(=O)[C@@]2(O)C(O)=C3C(=O)c4c(O)cccc4[C@@](C)(O)[C@H]3C[C@@H]12 | broth dilution | ATCC43816 |  | 2 µg/mL |
| [H]/N=C(/N)N[C@H]1[C@H](O)[C@@H](O)[C@H](O[C@@H]2O[C@@H](C)[C@](O)(C=O)[C@H]2O[C@@H]2O[C@@H](CO)[C@H](O)[C@@H](O)[C@@H]2NC)[C@@H](N/C(N)=N\[H])[C@@H]1O | broth dilution | ATCC700603 |  | > 512 µg/mL |
| CN(C)c1ccc(O)c2c1C[C@H]1C[C@H]3[C@H](N(C)C)C(O)=C(C(N)=O)C(=O)[C@@]3(O)C(O)=C1C2=O | broth dilution | ATCC43816 |  | 1 µg/mL |
| CCCCCCCCCCCC[N+](C)(C)Cc1ccccc1 |  | ATCC4352 |  | 8 µM |
| CCCCCCC#Cc1cncc(-c2nnc(SCc3ccc(Cl)cc3)n2CCCN)c1 | broth dilution | DSM30104 |  | 32 µg/mL |
| N[C@@H](Cc1c[nH]c2ccc(Cl)cc12)C(=O)O |  | MGH78578 | 18 h | > 200 µM |
| CCN1CCN(C(=O)N[C@@H](C(=O)N[C@@H]2C(=O)N3[C@@H]2SC(C)(C)[C@@H]3C(=O)O)c2ccccc2)C(=O)C1=O | broth dilution | ATCC43816 |  | 4 µg/mL |
| C[C@H]1[C@H](NC(=O)/C(=N\OC(C)(C)C(=O)O)c2csc(N)n2)C(=O)N1S(=O)(=O)O | broth dilution | ATCC13883 |  | 0.0625 µg/mL |
| C[C@H]1COc2c(N3CCN(C)CC3)c(F)cc3c(=O)c(C(=O)O)cn1c23 | broth dilution | ATCC43816 |  | < 0.5 µg/mL |
| C[C@@H](O)[C@H]1C(=O)N2C(C(=O)O)=C(SCCN=CN)C[C@H]12 | broth dilution | ATCC13883 |  | 4 µg/mL |
| CN(C)[C@@H]1C(O)=C(C(N)=O)C(=O)[C@@]2(O)C(O)=C3C(=O)c4c(O)cccc4[C@@](C)(O)[C@H]3C[C@@H]12 | broth dilution | ATCC27736 | 16 h | 3.1 µM |
| CO/N=C(\C(=O)N[C@@H]1C(=O)N2C(C(=O)O)=C(CSc3nc(=O)c(=O)[nH]n3C)CS[C@H]12)c1csc(N)n1 | broth dilution | ATCC700603 |  | > 512 µg/mL |
| CNC(C)C1CCC(N)C(OC2C(N)CC(N)C(OC3OCC(C)(O)C(NC)C3O)C2O)O1 (centres unmarked) | broth dilution | ATCC13883 |  | 2 µg/mL |
